Measurements from different studies.
Lines come from different studies, so protocols differ.
Target: 5-hydroxytryptamine receptor 7 (HTR7, Homo sapiens, UniProt P34969)
Concentration: 10 µM

| Structure (SMILES) | read-out | method | inhibition [%] |
| --- | --- | --- | --- |
| COc1cc2c3c(c1OC)-c1cc4c(cc1CC3N(C)CC2)OCO4 (racemic) | ligand displacement | radioligand | 96.7 |
| CCCNc1nc2ccccc2n1Cc1ccc(Cl)cc1 | ligand displacement | – | 13.5 |
| Oc1cccc(Nc2nc(-c3ccc(F)cc3F)cs2)c1 | ligand displacement | radioligand | -31.9 |
| C[C@@H](c1cccc(C#N)c1)n1cc(Cl)cc(C(N)=O)c1=N | ligand displacement | – | 4.17 |
| COc1cc(NC(C)=O)c(Cl)cc1C(=O)Nc1nccs1 | ligand displacement | radioligand | -7.7 |
| CC(C)(C)OC(=O)N1CCCC1CNC1CCC(c2cc(F)ccc2F)(S(=O)(=O)c2ccc(Cl)cc2)CC1 (stereo not drawn) | cell-free assay | – | 70.7 |
| N#Cc1cc(Cn2c(N3CCCC3)nc3ccccc32)ccc1F | ligand displacement | – | -11.2 |
| COc1cc2c3c(c1OC)-c1cc4c(cc1CC3N(C)CC2c1ccccc1)OCO4 (stereo not drawn) | ligand displacement | radioligand | < 50 |
| CCN(CC)c1ccc(C2Nc3ccc(C(=O)c4ccccc4)cc3NC3=C2C(=O)CC(C)(C)C3)cc1 (stereo not drawn) | ligand displacement | radioligand | 4 |
